Test results reported in ChEMBL document CHEMBL1125645, “Specific bradycardic agents. 2. Heteroaromatic modifications in the side chain of specific bradycardic benzazepinones: chemistry, pharmacology, and structure-activity relationships” (1991).
Activity calls are given as the source filed them. No cut-off for these calls is given here.

Columns and labels:
Rattus norvegicus [1] = test: Hypotensive activity was evaluated in an anesthetized rat model as percent mean aortic blood pressure(mm hg) reduction 5 min after iv injection of 5 mg/kg; format: functional, Artery
Outline: (§1)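 In pentobarbital-anesthetized (50 mg/kg ip), artificially ventilated male Chbb:THOM rats (200-250 g), mean aortic pressure was measured through a carotid artery cannula connected to an electromechanical transducer. Readings were taken before and 5 min after 5 mg/kg iv. Values are % change from baseline, ± SEM.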

Rattus norvegicus [2] = test: Bradycardic activity was evaluated in an anesthetized rat model as percent heart rate(beats/min) reduction 5 min after iv injection of 5 mg/kg; format: functional
Outline: (§2)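 Male Chbb:THOM rats, 200-250 g, anesthetized with pentobarbital sodium 50 mg/kg ip, with the trachea cannulated and artificial respiration given. Heart rate was recorded continuously by an ECG-triggered beat-to-beat tachograph before and at 5 and 20 min after a single iv injection of 5 mg/kg. Values are % change from pre-dose, reported ± SEM.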

Rattus norvegicus [3] = species: Rattus norvegicus; test: Ratio of heart rate reduction to mean arterial blood pressure reduction; format: functional
Outline: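 Selectivity parameter S: the % heart-rate reduction divided by the % mean arterial pressure reduction, both read 5 min after 5 mg/kg iv in anesthetized, ventilated male Chbb:THOM rats. Heart rate came from an ECG-triggered tachograph and pressure from a carotid cannula.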

Rattus norvegicus [4] = test: Bradycardic activity was evaluated in an anesthetized rat model as percent heart rate(beats/min) reduction 20 min after iv injection of 5 mg/kg; format: functional; outline: as §2
Rattus norvegicus [5] = species: Rattus norvegicus; test: Delta HR ratio measured as the ratio of delta HR(20 min)/delta HR (5 min); format: functional
Outline: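 Duration-of-action index: the % heart-rate reduction at 20 min divided by that at 5 min after 5 mg/kg iv. Rats were male Chbb:THOM, pentobarbital-anesthetized and ventilated, with heart rate taken from an ECG-triggered tachograph.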

Rattus norvegicus [6] = test: Hypotensive activity was evaluated in an anesthetized rat model as percent mean aortic blood pressure(mm hg) reduction 5 min after iv injection of 5 mg/kg of the compound; NA=Not active; format: functional, organism-based; set-up: dose 5 mg/kg; conditions: Artery; outline: as §1
Rattus norvegicus [7] = test: Bradycardic activity was evaluated in an anesthetized rat model as percent heart rate(beats/min) reduction 5 min after iv injection of 5 mg/kg of the compound; NA=Not active; format: functional, organism-based; set-up: dose 5 mg/kg; outline: as §2
Rattus norvegicus [8] = test: Bradycardic activity was evaluated in an anesthetized rat model as percent heart rate(beats/min) reduction 20 min after iv injection of 5 mg/kg of the compound; NA=Not active; format: functional, organism-based; set-up: dose 5 mg/kg; outline: as §2

| SMILES | Delta MAP (Rattus norvegicus [1]) | Delta HR (Rattus norvegicus [2]) | Selectivity (Rattus norvegicus [3]) | Delta HR (Rattus norvegicus [4]) | Ratio (Rattus norvegicus [5]) | Delta MAP (Rattus norvegicus [6]) | Delta HR (Rattus norvegicus [7]) | Delta HR (Rattus norvegicus [8]) |
| --- | --- | --- | --- | --- | --- | --- | --- | --- |
| COc1cc2c(cc1OC)CC(=O)N(CCCN(C)CCc1cccn1C)CC2 | -18% | -30% | 1.7 | -18% | 0.59 |  |  |  |
| COc1cc2c(cc1OC)CC(=O)N(CCCN(C)CCc1csc3cc(O)ccc13)CC2 | -29% | -50% | 1.7 | -37% | 0.74 |  |  |  |
| COc1cc2c(cc1OC)CC(=O)N(CCCN(C)CCc1ccco1)CC2 | -52% | -12% | 0.23 | -11% | 0.92 |  |  |  |
| COc1cc2c(cc1OC)CC(=O)N(CCCN(C)CCc1c[nH]c3ccc(Br)cc13)CC2 | -34% | -33% | 0.98 | -27% | 0.82 |  |  |  |
| COc1cc2c(cc1OC)CC(=O)N(CCCN(C)CCc1ccccn1)CC2 |  | -15% |  | -16% | 1.1 | inactive |  |  |
| COc1cc2c(cc1OC)CC(=O)N(CCCN(C)CCn1ccnc1)CC2 |  |  |  |  |  | inactive | inactive | inactive |
| COc1cc2c(cc1OC)CC(=O)N(CCCN(C)CCCCc1cccs1)CC2 | -2% | -61% | 2.3 | -24% | 0.39 |  |  |  |
| COc1cc2c(cc1OC)CC(=O)N(CCCN(C)CCc1csc3cc(OS(C)(=O)=O)ccc13)CC2 | -21% | -50% | 2.4 | -40% | 0.8 |  |  |  |
| COc1cc2c(cc1OC)CC(=O)N(CCCN(C)CCc1ccncc1)CC2 |  | -10% |  | -21% | 2.1 | inactive |  |  |
| COc1cc2c(cc1OC)CC(=O)N(CCCN(C)Cc1c(C)noc1C)CC2 |  | -5% |  | -14% | 2.8 | inactive |  |  |
| COc1cc2c(cc1OC)CC(=O)N(CCCN(C)CCc1csc3c1CCCC3)CC2 | -43% | -69% | 1.6 | -55% | 0.8 |  |  |  |
| COc1cc2c(cc1OC)CC(=O)N(CCCN(C)CCCc1c[nH]c3ccccc13)CC2 | -34% | -62% | 1.8 | -47% | 0.76 |  |  |  |
| COc1cc2c(cc1OC)CC(=O)N(CCCN(C)CCc1c[nH]c3ccccc13)CC2 | -23% | -50% | 2.2 | -36% | 0.73 |  |  |  |
| COc1cc2c(cc1OC)CC(=O)N(CCCN(C)CCCc1cccs1)CC2 | -20% | -40% | 2 | -19% | 0.48 |  |  |  |
| COc1cc2c(cc1OC)CC(=O)N(CCCN(C)CCc1cncc3cc(OC)c(OC)cc13)CC2 |  | -5% |  | -5% | 1 | inactive |  |  |
| COc1cc2c(cc1OC)CC(=O)N(CCCN(C)CCCc1csc3ccccc13)CC2 | -46% | -65% | 1.4 | -45% | 0.69 |  |  |  |
| COc1cc2c(cc1OC)CC(=O)N(CCCN(C)CCCc1ccco1)CC2 | -61% | -19% | 0.31 | -18% | 0.95 |  |  |  |
| COc1cc2c(cc1OC)CC(=O)N(CCCN(C)CCc1coc3ccccc13)CC2 | -39% | -54% | 1.4 | -39% | 0.72 |  |  |  |
| COc1ccc(CCN(C)CCCN2CCc3cc(OC)c(OC)cc3CC2=O)cc1OC [ZATEBRADINE] | -21% | -56% | 2.6 | -46% | 0.83 |  |  |  |
| COc1cc2c(cc1OC)CC(=O)N(CCCN(C)CCc1c[nH]c3ccc(OCc4ccccc4)cc13)CC2 | -45% | -49% | 1.1 | -46% | 0.93 |  |  |  |
| COc1cc2c(cc1OC)CC(=O)N(CCCN(C)CCc1c[nH]c3ccc(O)cc13)CC2 | -27% | -49% | 1.8 | -24% | 0.49 |  |  |  |

| SMILES | Delta MAP (Rattus norvegicus [1]) | Delta HR (Rattus norvegicus [2]) | Selectivity (Rattus norvegicus [3]) | Delta HR (Rattus norvegicus [4]) | Ratio (Rattus norvegicus [5]) | Delta MAP (Rattus norvegicus [6]) | Delta HR (Rattus norvegicus [7]) | Delta HR (Rattus norvegicus [8]) |
| --- | --- | --- | --- | --- | --- | --- | --- | --- |
| COc1cc2c(cc1OC)CC(=O)N(CCCN(C)CCc1scnc1C)CC2 |  |  |  |  |  | inactive | inactive | inactive |
| COc1cc2c(cc1OC)CC(=O)N(CCCN(C)CCc1cccs1)CC2 | -34% | -28% | 0.82 | -16% | 0.56 |  |  |  |
| COc1cc2c(cc1OC)CC(=O)N(CCCN(C)CCCCn1ccnc1)CC2 |  |  |  |  |  | inactive | inactive | inactive |
| COc1cc2c(cc1OC)CC(=O)N(CCCN(C)CCc1cc(C)sc1C)CC2 | -36% | -61% | 1.7 | -40% | 0.65 |  |  |  |
| COc1cc2c(cc1OC)CC(=O)N(CCCN(C)CCCCCc1cccs1)CC2 | -15% | -68% | 4.4 | -36% | 0.53 |  |  |  |
| COc1ccc2c(CCN(C)CCCN3CCc4cc(OC)c(OC)cc4CC3=O)coc2c1 | -35% | -59% | 1.7 | -34% | 0.58 |  |  |  |
| COc1cc2c(cc1OC)CC(=O)N(CCCN(C)CCc1ccsc1)CC2 |  | -24% |  | -19% | 0.79 | inactive |  |  |
| COc1cc2c(cc1OC)CC(=O)N(CCCN(C)CCc1csc3cccc(OC)c13)CC2 | -21% | -34% | 1.6 | -24% | 0.72 |  |  |  |
| COc1ccc2[nH]cc(CCN(C)CCCN3CCc4cc(OC)c(OC)cc4CC3=O)c2c1 | -18% | -32% | 1.8 | -29% | 0.92 |  |  |  |
| COc1cc2c(cc1OC)CC(=O)N(CCCN(C)CCc1csc3ccc(C)cc13)CC2 | -36% | -51% | 1.4 | -38% | 0.75 |  |  |  |
| COc1cc2c(cc1OC)CC(=O)N(CCCN(C)CCCCCCc1cccs1)CC2 | -26% | -53% | 2 | -21% | 0.4 |  |  |  |
| COc1cc2c(cc1OC)CC(=O)N(CCCN(C)CCc1csc3cc(OC)c(OC)cc13)CC2 | -17% | -24% | 1.4 | -17% | 0.71 |  |  |  |
| COc1cc2c(cc1OC)CC(=O)N(CCCN(C)CCc1cccnc1)CC2 | -11% | -12% | 1.1 | -18% | 1.5 |  |  |  |
| COc1cc2c(cc1OC)CC(=O)N(CCCN(C)CCc1cc3ccccc3o1)CC2 | -39% | -67% | 1.7 | -45% | 0.67 |  |  |  |
| COc1cc2c(cc1OC)CC(=O)N(CCCN(C)CCc1csc3ccc(Br)cc13)CC2 | -41% | -50% | 1.2 | -17% | 0.34 |  |  |  |
| COc1cc2c(cc1OC)CC(=O)N(CCCN(C)CCn1cnc3ccccc31)CC2 |  | -10% |  | -15% | 1.5 | inactive |  |  |
| COc1cc2c(cc1OC)CC(=O)N(CCCN(C)CCc1coc3cccc(OC)c13)CC2 | -8% | -31% | 3.9 | -14% | 0.45 |  |  |  |
| COc1cc2c(cc1OC)CC(=O)N(CCCN(C)CCc1cn(C)c3ccccc13)CC2 | -22% | -50% | 2.3 | -37% | 0.74 |  |  |  |
| COc1cc2c(cc1OC)CC(=O)N(CCCN(C)CCc1csc3ccccc13)CC2 | -55% | -66% | 1.2 | -51% | 0.78 |  |  |  |
| COc1cc2c(cc1OC)CC(=O)N(CCCN(C)Cc1csc3ccccc13)CC2 | -27% | -18% | 0.66 | -7% | 0.4 |  |  |  |
